According to ChEMBL document CHEMBL2321753, “Synthesis and biological evaluation of radioiodinated quinacrine-based derivatives for SPECT imaging of Aβ plaques” (Eur J Med Chem, 2013):
Values belong to the compound of their own block, whether it stands above or below them. Activity calls are given as the source filed them. The calls are words filed in the database; no cut-off is given here.

How the values were obtained:
Heart [1] = experiment: Biodistribution in ddY mouse heart at 0.1 to 0.4 uCi, iv after 60 mins by gamma counting; assay type: ADME, organism-based; conditions: in vivo, 1 h
Method in brief: (§1)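 [125I]ligand (0.1–0.4 µCi) in 100 µL PBS (pH 7.4) containing 30 µL DMSO, injected into the tail vein of ddY mice (5 weeks, 22–25 g). Mice sacrificed at 2, 10, 30 and 60 min. Organs removed, weighed and gamma-counted. Values are % injected dose per gram, except stomach as % dose per organ. Mean (SD) of 3–6 mice per time point.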

Lung [2] = experiment: Biodistribution in ddY mouse lung at 0.1 to 0.4 uCi, iv after 60 mins by gamma counting; assay type: ADME, organism-based; conditions: in vivo, 1 h; method in brief: as §1
Blood [3] = experiment: Biodistribution in ddY mouse blood at 0.1 to 0.4 uCi, iv after 60 mins by gamma counting; assay type: ADME, organism-based; conditions: in vivo, 1 h; method in brief: as §1
Spleen [4] = experiment: Biodistribution in ddY mouse spleen at 0.1 to 0.4 uCi, iv after 10 mins by gamma counting; assay type: ADME, organism-based; conditions: in vivo; method in brief: as §1
Intestine [5] = experiment: Biodistribution in ddY mouse intestine at 0.1 to 0.4 uCi, iv after 10 mins by gamma counting; assay type: ADME, organism-based; conditions: in vivo; method in brief: as §1
Stomach [6] = experiment: Biodistribution in ddY mouse stomach assessed per organ at 0.1 to 0.4 uCi, iv after 60 mins by gamma counting; assay type: ADME, organism-based; conditions: in vivo, 1 h; method in brief: as §1
Kidney [7] = experiment: Biodistribution in ddY mouse kidney at 0.1 to 0.4 uCi, iv after 30 mins by gamma counting; assay type: ADME, organism-based; conditions: in vivo, 0.5 h; method in brief: as §1
Lung [8] = experiment: Biodistribution in ddY mouse lung at 0.1 to 0.4 uCi, iv after 10 mins by gamma counting; assay type: ADME, organism-based; conditions: in vivo; method in brief: as §1
Pancreas [9] = experiment: Biodistribution in ddY mouse pancreas at 0.1 to 0.4 uCi, iv after 10 mins by gamma counting; assay type: ADME, organism-based; conditions: in vivo; method in brief: as §1
Kidney [10] = experiment: Biodistribution in ddY mouse kidney at 0.1 to 0.4 uCi, iv after 2 mins by gamma counting; assay type: ADME, organism-based; conditions: in vivo; method in brief: as §1
[11] = n-octanol-sodium phosphate buffer partition co-efficient, log D of the compound at pH 7.4 by shake flask method; assay type: physicochemical
Method in brief: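 Shake-flask partition between n-octanol and sodium phosphate buffer, pH 7.4, shaken 10 min at room temperature, then centrifuged. Weighed 0.5 mL samples of each layer counted. log D from the ratio of cpm per gram of octanol to cpm per gram of buffer; n = 3.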

Intestine [12] = experiment: Biodistribution in ddY mouse intestine at 0.1 to 0.4 uCi, iv after 60 mins by gamma counting; assay type: ADME, organism-based; conditions: in vivo, 1 h; method in brief: as §1
Heart [13] = experiment: Biodistribution in ddY mouse heart at 0.1 to 0.4 uCi, iv after 10 mins by gamma counting; assay type: ADME, organism-based; conditions: in vivo; method in brief: as §1
Spleen [14] = experiment: Biodistribution in ddY mouse spleen at 0.1 to 0.4 uCi, iv after 2 mins by gamma counting; assay type: ADME, organism-based; conditions: in vivo; method in brief: as §1
Pancreas [15] = experiment: Biodistribution in ddY mouse pancreas at 0.1 to 0.4 uCi, iv after 30 mins by gamma counting; assay type: ADME, organism-based; conditions: in vivo, 0.5 h; method in brief: as §1
Brain [16] = experiment: Biodistribution in ddY mouse brain at 0.1 to 0.4 uCi, iv after 60 mins by gamma counting; assay type: ADME, organism-based; conditions: in vivo, 1 h; method in brief: as §1
Intestine [17] = experiment: Biodistribution in ddY mouse intestine at 0.1 to 0.4 uCi, iv after 30 mins by gamma counting; assay type: ADME, organism-based; conditions: in vivo, 0.5 h; method in brief: as §1
Intestine [18] = experiment: Biodistribution in ddY mouse intestine at 0.1 to 0.4 uCi, iv after 2 mins by gamma counting; assay type: ADME, organism-based; conditions: in vivo; method in brief: as §1
Stomach [19] = experiment: Biodistribution in ddY mouse stomach assessed per organ at 0.1 to 0.4 uCi, iv after 30 mins by gamma counting; assay type: ADME, organism-based; conditions: in vivo, 0.5 h; method in brief: as §1
Liver [20] = experiment: Biodistribution in ddY mouse liver at 0.1 to 0.4 uCi, iv after 30 mins by gamma counting; assay type: ADME, organism-based; conditions: in vivo, 0.5 h; method in brief: as §1
Stomach [21] = experiment: Biodistribution in ddY mouse stomach assessed per organ at 0.1 to 0.4 uCi, iv after 10 mins by gamma counting; assay type: ADME, organism-based; conditions: in vivo; method in brief: as §1
Brain [22] = experiment: Ratio of drug level in brain after 2 mins to brain after 60 mins in ddY mouse brain at 0.1 to 0.4 uCi, iv; assay type: ADME, organism-based; conditions: in vivo
Method in brief: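 ddY mice (5 weeks, 22–25 g) given [125I]ligand (0.1–0.4 µCi) iv in PBS/DMSO. Brain radioactivity (% dose/g) measured by gamma counting at 2 and 60 min, and the 2 min/60 min ratio taken as a washout index.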

Blood [23] = experiment: Biodistribution in ddY mouse blood at 0.1 to 0.4 uCi, iv after 30 mins by gamma counting; assay type: ADME, organism-based; conditions: in vivo, 0.5 h; method in brief: as §1
Blood [24] = experiment: Biodistribution in ddY mouse blood at 0.1 to 0.4 uCi, iv after 2 mins by gamma counting; assay type: ADME, organism-based; conditions: in vivo; method in brief: as §1
Pancreas [25] = experiment: Biodistribution in ddY mouse pancreas at 0.1 to 0.4 uCi, iv after 60 mins by gamma counting; assay type: ADME, organism-based; conditions: in vivo, 1 h; method in brief: as §1
Lung [26] = experiment: Biodistribution in ddY mouse lung at 0.1 to 0.4 uCi, iv after 30 mins by gamma counting; assay type: ADME, organism-based; conditions: in vivo, 0.5 h; method in brief: as §1
Spleen [27] = experiment: Biodistribution in ddY mouse spleen at 0.1 to 0.4 uCi, iv after 60 mins by gamma counting; assay type: ADME, organism-based; conditions: in vivo, 1 h; method in brief: as §1
Liver [28] = experiment: Biodistribution in ddY mouse liver at 0.1 to 0.4 uCi, iv after 10 mins by gamma counting; assay type: ADME, organism-based; conditions: in vivo; method in brief: as §1
Stomach [29] = experiment: Biodistribution in ddY mouse stomach assessed per organ at 0.1 to 0.4 uCi, iv after 2 mins by gamma counting; assay type: ADME, organism-based; conditions: in vivo; method in brief: as §1
Kidney [30] = experiment: Biodistribution in ddY mouse kidney at 0.1 to 0.4 uCi, iv after 60 mins by gamma counting; assay type: ADME, organism-based; conditions: in vivo, 1 h; method in brief: as §1
Brain [31] = experiment: Biodistribution in ddY mouse brain at 0.1 to 0.4 uCi, iv after 2 mins by gamma counting; assay type: ADME, organism-based; conditions: in vivo; method in brief: as §1
Lung [32] = experiment: Biodistribution in ddY mouse lung at 0.1 to 0.4 uCi, iv after 2 mins by gamma counting; assay type: ADME, organism-based; conditions: in vivo; method in brief: as §1
Liver [33] = experiment: Biodistribution in ddY mouse liver at 0.1 to 0.4 uCi, iv after 2 mins by gamma counting; assay type: ADME, organism-based; conditions: in vivo; method in brief: as §1
Heart [34] = experiment: Biodistribution in ddY mouse heart at 0.1 to 0.4 uCi, iv after 30 mins by gamma counting; assay type: ADME, organism-based; conditions: in vivo, 0.5 h; method in brief: as §1
Pancreas [35] = experiment: Biodistribution in ddY mouse pancreas at 0.1 to 0.4 uCi, iv after 2 mins by gamma counting; assay type: ADME, organism-based; conditions: in vivo; method in brief: as §1
Kidney [36] = experiment: Biodistribution in ddY mouse kidney at 0.1 to 0.4 uCi, iv after 10 mins by gamma counting; assay type: ADME, organism-based; conditions: in vivo; method in brief: as §1
Brain [37] = experiment: Biodistribution in ddY mouse brain at 0.1 to 0.4 uCi, iv after 10 mins by gamma counting; assay type: ADME, organism-based; conditions: in vivo; method in brief: as §1
Brain [38] = experiment: Biodistribution in ddY mouse brain at 0.1 to 0.4 uCi, iv after 30 mins by gamma counting; assay type: ADME, organism-based; conditions: in vivo, 0.5 h; method in brief: as §1
Spleen [39] = experiment: Biodistribution in ddY mouse spleen at 0.1 to 0.4 uCi, iv after 30 mins by gamma counting; assay type: ADME, organism-based; conditions: in vivo, 0.5 h; method in brief: as §1
Blood [40] = experiment: Biodistribution in ddY mouse blood at 0.1 to 0.4 uCi, iv after 10 mins by gamma counting; assay type: ADME, organism-based; conditions: in vivo; method in brief: as §1
Liver [41] = experiment: Biodistribution in ddY mouse liver at 0.1 to 0.4 uCi, iv after 60 mins by gamma counting; assay type: ADME, organism-based; conditions: in vivo, 1 h; method in brief: as §1
Heart [42] = experiment: Biodistribution in ddY mouse heart at 0.1 to 0.4 uCi, iv after 2 mins by gamma counting; assay type: ADME, organism-based; conditions: in vivo; method in brief: as §1
Mus musculus [43] = species on record: Mus musculus; experiment: Binding affinity to amyloid beta plaques in wild type mouse brain at 100 uM after 3 to 10 hrs using Thioflavin S staining by fluorescence microscopy; assay type: tissue-based
Method in brief: (§2)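 Brains of female Tg2576 mice (32 months) or wild-type controls (30 months) removed after decapitation and frozen in powdered dry ice. 10 µm sections incubated with compound (100 µM) for 3–10 h, then washed twice for 5 min in 50% EtOH or 50% DMSO. Fluorescence imaged with a GFP filter set (ex 470 nm, em >535 nm). Adjacent sections stained with thioflavin S to confirm plaques.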

[44] = target: Amyloid-beta precursor protein (Homo sapiens, UniProt P05067); experiment: Displacement of [125I]IMPY from amyloid beta (1 to 42) (unknown origin) after 3 hrs by gamma counting
Method in brief: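 Filtered through GF/B filters and bound radioactivity gamma-counted. IC50 from displacement curves of three independent experiments; Ki calculated with the Cheng–Prusoff equation.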

Mus musculus [45] = species on record: Mus musculus; experiment: Binding affinity to amyloid beta plaques in Tg2576 transgenic mouse brain at 100 uM after 3 to 10 hrs using Thioflavin S staining by fluorescence microscopy; assay type: tissue-based; method in brief: as §2

Sequence of Amyloid-beta precursor protein (P05067 whole entry): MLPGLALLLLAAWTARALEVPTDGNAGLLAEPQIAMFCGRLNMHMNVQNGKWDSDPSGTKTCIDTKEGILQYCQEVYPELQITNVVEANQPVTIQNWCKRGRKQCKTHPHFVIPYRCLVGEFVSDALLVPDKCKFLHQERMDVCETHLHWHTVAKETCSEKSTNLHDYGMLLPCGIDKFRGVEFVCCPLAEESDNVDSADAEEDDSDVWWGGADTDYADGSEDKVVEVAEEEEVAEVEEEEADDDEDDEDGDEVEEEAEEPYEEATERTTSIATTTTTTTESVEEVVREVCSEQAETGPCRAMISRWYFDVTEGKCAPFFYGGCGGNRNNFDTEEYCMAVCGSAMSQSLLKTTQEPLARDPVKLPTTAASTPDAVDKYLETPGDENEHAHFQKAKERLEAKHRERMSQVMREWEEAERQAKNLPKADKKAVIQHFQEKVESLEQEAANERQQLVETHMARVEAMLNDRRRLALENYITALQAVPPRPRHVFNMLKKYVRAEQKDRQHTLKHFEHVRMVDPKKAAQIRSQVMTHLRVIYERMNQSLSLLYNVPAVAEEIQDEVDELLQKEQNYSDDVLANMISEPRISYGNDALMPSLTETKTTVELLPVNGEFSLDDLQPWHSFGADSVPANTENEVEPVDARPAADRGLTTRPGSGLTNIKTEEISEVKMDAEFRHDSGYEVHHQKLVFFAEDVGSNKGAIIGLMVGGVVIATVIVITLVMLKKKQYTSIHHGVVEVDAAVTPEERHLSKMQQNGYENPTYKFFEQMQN

Drug uptake (Heart [1]): 0.84 % ID/g
Drug uptake (Lung [2]): 2.3 % ID/g
Drug uptake (Blood [3]): 0.56 % ID/g
Drug uptake (Spleen [4]): 9.14 % ID/g
Drug uptake (Intestine [5]): 9.11 % ID/g
Drug uptake (Stomach [6]): 5.58 %ID
Drug uptake (Kidney [7]): 10.25 % ID/g
Drug uptake (Lung [8]): 5.62 % ID/g
Drug uptake (Pancreas [9]): 6.92 % ID/g
Drug uptake (Kidney [10]): 12.98 % ID/g
logD [11]: 2.14
Drug uptake (Intestine [12]): 23.83 % ID/g
Drug uptake (Heart [13]): 2.8 % ID/g
Drug uptake (Spleen [14]): 7.6 % ID/g
Drug uptake (Pancreas [15]): 3.55 % ID/g
Drug uptake (Brain [16]): 0.33 % ID/g
Drug uptake (Intestine [17]): 19.47 % ID/g
Drug uptake (Intestine [18]): 3.82 % ID/g
Drug uptake (Stomach [19]): 4.63 %ID
Drug uptake (Liver [20]): 8.26 % ID/g
Drug uptake (Stomach [21]): 3.71 %ID
Ratio (Brain [22]): 9
Drug uptake (Blood [23]): 0.85 % ID/g
Drug uptake (Blood [24]): 1.75 % ID/g
Drug uptake (Pancreas [25]): 1.63 % ID/g
Drug uptake (Lung [26]): 4.38 % ID/g
Drug uptake (Spleen [27]): 4.45 % ID/g
Drug uptake (Liver [28]): 16.41 % ID/g
Drug uptake (Stomach [29]): 1.71 %ID
Drug uptake (Kidney [30]): 6 % ID/g
Drug uptake (Brain [31]): 2.97 % ID/g
Drug uptake (Lung [32]): 15.8 % ID/g
Drug uptake (Liver [33]): 17.25 % ID/g
Drug uptake (Heart [34]): 1.46 % ID/g
Drug uptake (Pancreas [35]): 6.91 % ID/g
Drug uptake (Kidney [36]): 11.89 % ID/g
Drug uptake (Brain [37]): 2.34 % ID/g
Drug uptake (Brain [38]): 0.95 % ID/g
Drug uptake (Spleen [39]): 6.02 % ID/g
Drug uptake (Blood [40]): 1.18 % ID/g
Drug uptake (Liver [41]): 7.52 % ID/g
Drug uptake (Heart [42]): 7.79 % ID/g
Compound: CNc1c2ccc([125I])cc2nc2ccc(OC)cc12

Activity (Mus musculus [43]): inactive
Ki [44]: 353 nM
Activity (Mus musculus [45]): Active
Compound: CCN(CC)CCCC(C)Nc1c2ccc(I)cc2nc2ccc(OC)cc12 (stereo not given)
